From ChEMBL document CHEMBL1926550, “Synthesis and antibacterial activity of naphthyridone derivatives containing mono/difluoro-methyloxime pyrrolidine scaffolds” (2012)
Values after ≈ are worked out from the molar mass of the structure shown.

Columns and labels:
Type in all cases: functional
Staphylococcus aureus [1] = experiment: Antibacterial activity against methicillin-resistant Staphylococcus aureus 10-2 infected KM mouse systemic infection model assessed as decrease in mouse mortality administered orally twice after 1 and 4 hrs post infection measured up to 7 days; details: 10-2, po
In short: (§1)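 Strains grown on MH agar at 35 °C for 18 h, suspended in gastric mucin. Male KM mice (19–21 g), groups of 10, infected intraperitoneally with 0.5 mL at 5–10× MLD. Four oral dose levels per drug at 1 and 4 h post infection. Mortality followed 7 days; ED50 with 95% confidence limits by Bliss method.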

[2] = test system: Staphylococcus epidermidis; experiment: Antibacterial activity against methicillin-resistant Staphylococcus epidermidis 10-2 after 18 hrs by two fold serial dilution method; details: 10-2, 18 h
In short: (§2)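 Agar two-fold serial dilution in melted Mueller-Hinton agar, 128 to 0.008 μg/mL. Plates inoculated with 10⁴ cfu, incubated 35 °C for 18 h. MIC taken as lowest concentration giving no visible growth on the plate.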

Enterococcus faecium [3] = experiment: Antibacterial activity against Enterococcus faecium 09-5 after 18 hrs by two fold serial dilution method; details: 09-5, 18 h
In short: (§3)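 Agar two-fold serial dilution in melted Mueller-Hinton agar, final concentrations 128 down to 0.008 μg/mL. Plates inoculated with 10⁴ cfu and incubated at 35 °C for 18 h. MIC taken as the lowest concentration giving no visible growth on the plate.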

Enterococcus faecium [4] = experiment: Antibacterial activity against Enterococcus faecium 09-3 after 18 hrs by two fold serial dilution method; details: 09-3, 18 h; in short: as §3
[5] = test system: Staphylococcus epidermidis; experiment: Antibacterial activity against methicillin-resistant Staphylococcus epidermidis 10-4 infected KM mouse systemic infection model assessed as decrease in mouse mortality administered orally twice after 1 and 4 hrs post infection measured up to 7 days; details: 10-4, po; in short: as §1
Staphylococcus aureus [6] = experiment: Antibacterial activity against methicillin-resistant Staphylococcus aureus 10-1 after 18 hrs by two fold serial dilution method; details: 10-1, 18 h; in short: as §2
Staphylococcus aureus [7] = experiment: Antibacterial activity against methicillin-sensitive Staphylococcus aureus 10-3 after 18 hrs by two fold serial dilution method; details: 10-3, 18 h; in short: as §3
[8] = test system: Staphylococcus epidermidis; experiment: Ratio of ciprofloxacin ED50 to compound ED50 for methicillin-resistant Staphylococcus epidermidis 10-4 infected KM mouse systemic infection model
Escherichia coli [9] = experiment: Antibacterial activity against Escherichia coli 10-1 after 18 hrs by two fold serial dilution method; details: 10-1, 18 h; in short: as §3
Escherichia coli [10] = experiment: Antibacterial activity against Escherichia coli 10-2 after 18 hrs by two fold serial dilution method; details: 10-2, 18 h; in short: as §3
[11] = test system: Staphylococcus epidermidis; experiment: Antibacterial activity against methicillin-sensitive Staphylococcus epidermidis 10-1 after 18 hrs by two fold serial dilution method; details: 10-1, 18 h; in short: as §3
Enterococcus faecalis [12] = experiment: Antibacterial activity against Enterococcus faecalis 09-1 after 18 hrs by two fold serial dilution method; details: 09-1, 18 h; in short: as §3
Staphylococcus aureus [13] = experiment: Antibacterial activity against methicillin-sensitive Staphylococcus aureus 10-6 after 18 hrs by two fold serial dilution method; details: 10-6, 18 h; in short: as §3
Pseudomonas aeruginosa [14] = experiment: Antibacterial activity against Pseudomonas aeruginosa ATCC 27853 after 18 hrs by two fold serial dilution method; details: ATCC 27853, 18 h; in short: as §3
Klebsiella pneumoniae [15] = experiment: Antibacterial activity against Klebsiella pneumoniae 10-3 after 18 hrs by two fold serial dilution method; details: 10-3, 18 h; in short: as §3
Escherichia coli [16] = experiment: Antibacterial activity against Escherichia coli 09-2 after 18 hrs by two fold serial dilution method; details: 09-2, 18 h; in short: as §3
Enterococcus faecalis [17] = experiment: Antibacterial activity against Enterococcus faecalis 09-2 after 18 hrs by two fold serial dilution method; details: 09-2, 18 h; in short: as §3
Pseudomonas aeruginosa [18] = experiment: Antibacterial activity against Pseudomonas aeruginosa 10-2 after 18 hrs by two fold serial dilution method; details: 10-2, 18 h; in short: as §3
Escherichia coli [19] = experiment: Antibacterial activity against Escherichia coli 09-1 after 18 hrs by two fold serial dilution method; details: 09-1, 18 h; in short: as §3
Staphylococcus aureus [20] = experiment: Antibacterial activity against methicillin-sensitive Staphylococcus aureus 10-2 after 18 hrs by two fold serial dilution method; details: 10-2, 18 h; in short: as §3
Enterococcus faecium [21] = experiment: Antibacterial activity against Enterococcus faecium 09-4 after 18 hrs by two fold serial dilution method; details: 09-4, 18 h; in short: as §3
Staphylococcus aureus [22] = experiment: Antibacterial activity against methicillin-resistant Staphylococcus aureus 10-2 after 18 hrs by two fold serial dilution method; details: 10-2, 18 h; in short: as §2
Pseudomonas aeruginosa [23] = experiment: Antibacterial activity against Pseudomonas aeruginosa 10-1 infected KM mouse systemic infection model assessed as decrease in mouse mortality administered orally twice after 1 and 4 hrs post infection measured up to 7 days; details: 10-1, po; in short: as §1
Staphylococcus aureus [24] = experiment: Antibacterial activity against methicillin-resistant Staphylococcus aureus 10-3 after 18 hrs by two fold serial dilution method; details: 10-3, 18 h; in short: as §2
Pseudomonas aeruginosa [25] = experiment: Ratio of ciprofloxacin ED50 to compound ED50 for Pseudomonas aeruginosa 10-1 infected KM mouse systemic infection model
Pseudomonas aeruginosa [26] = experiment: Antibacterial activity against Pseudomonas aeruginosa 10-3 after 18 hrs by two fold serial dilution method; details: 10-3, 18 h; in short: as §3
Klebsiella pneumoniae [27] = experiment: Antibacterial activity against Klebsiella pneumoniae 10-3 infected KM mouse systemic infection model assessed as decrease in mouse mortality administered orally twice after 1 and 4 hrs post infection measured up to 7 days; details: 10-3, po; in short: as §1
[28] = test system: Staphylococcus epidermidis; experiment: Antibacterial activity against methicillin-sensitive Staphylococcus epidermidis 10-2 after 18 hrs by two fold serial dilution method; details: 10-2, 18 h; in short: as §3
[29] = test system: Staphylococcus epidermidis; experiment: Ratio of gemifloxacin ED50 to compound ED50 for methicillin-resistant Staphylococcus epidermidis 10-4 infected KM mouse systemic infection model
[30] = test system: Staphylococcus epidermidis; experiment: Antibacterial activity against methicillin-resistant Staphylococcus epidermidis 10-1 after 18 hrs by two fold serial dilution method; details: 10-1, 18 h; in short: as §2
Enterococcus faecium [31] = experiment: Antibacterial activity against Enterococcus faecium 09-6 after 18 hrs by two fold serial dilution method; details: 09-6, 18 h; in short: as §3
Klebsiella pneumoniae [32] = experiment: Antibacterial activity against Klebsiella pneumoniae 10-1 after 18 hrs by two fold serial dilution method; details: 10-1, 18 h; in short: as §3
Escherichia coli [33] = experiment: Antibacterial activity against Escherichia coli 10-2 infected KM mouse systemic infection model assessed as decrease in mouse mortality administered orally twice after 1 and 4 hrs post infection measured up to 7 days; details: 10-2, po; in short: as §1
Klebsiella pneumoniae [34] = experiment: Antibacterial activity against Klebsiella pneumoniae 09-2 after 18 hrs by two fold serial dilution method; details: 09-2, 18 h; in short: as §3
Staphylococcus aureus [35] = experiment: Antibacterial activity against methicillin-sensitive Staphylococcus aureus 10-1 after 18 hrs by two fold serial dilution method; details: 10-1, 18 h; in short: as §3
Pseudomonas aeruginosa [36] = experiment: Ratio of gemifloxacin ED50 to compound ED50 for Pseudomonas aeruginosa 10-1 infected KM mouse systemic infection model
Staphylococcus aureus [37] = experiment: Antibacterial activity against methicillin-sensitive Staphylococcus aureus 10-5 after 18 hrs by two fold serial dilution method; details: 10-5, 18 h; in short: as §3
Staphylococcus aureus [38] = experiment: Antibacterial activity against Staphylococcus aureus ATCC 25923 after 18 hrs by two fold serial dilution method; details: ATCC 25923, 18 h; in short: as §3
Staphylococcus aureus [39] = experiment: Antibacterial activity against methicillin-sensitive Staphylococcus aureus 10-4 after 18 hrs by two fold serial dilution method; details: 10-4, 18 h; in short: as §3
Enterococcus faecium [40] = experiment: Antibacterial activity against Enterococcus faecium 09-1 after 18 hrs by two fold serial dilution method; details: 09-1, 18 h; in short: as §3
[41] = test system: Staphylococcus epidermidis; experiment: Antibacterial activity against methicillin-resistant Staphylococcus epidermidis 10-4 after 18 hrs by two fold serial dilution method; details: 10-4, 18 h; in short: as §2
Escherichia coli [42] = experiment: Antibacterial activity against Escherichia coli 10-3 after 18 hrs by two fold serial dilution method; details: 10-3, 18 h; in short: as §3
Pseudomonas aeruginosa [43] = experiment: Antibacterial activity against Pseudomonas aeruginosa 10-1 after 18 hrs by two fold serial dilution method; details: 10-1, 18 h; in short: as §3
Escherichia coli [44] = experiment: Antibacterial activity against Escherichia coli ATCC 25922 after 18 hrs by two fold serial dilution method; details: ATCC 25922, 18 h; in short: as §3
Staphylococcus aureus [45] = experiment: Antibacterial activity against methicillin-resistant Staphylococcus aureus 10-4 after 18 hrs by two fold serial dilution method; details: 10-4, 18 h; in short: as §2
Escherichia coli [46] = experiment: Antibacterial activity against Escherichia coli 09-3 after 18 hrs by two fold serial dilution method; details: 09-3, 18 h; in short: as §3
Enterococcus faecium [47] = experiment: Antibacterial activity against Enterococcus faecium 09-2 after 18 hrs by two fold serial dilution method; details: 09-2, 18 h; in short: as §3
Streptococcus pneumoniae = experiment: Antibacterial activity against Streptococcus pneumoniae 10-1 after 18 hrs by two fold serial dilution method; details: 10-1, 18 h; in short: as §3

NCC1CN(c2nc3c(cc2F)c(=O)c(C(=O)O)cn3C2CC2)C/C1=N\OC(F)F (racemic)
ED50 (Staphylococcus aureus [1]): 14.3 mg/kg | MIC [2]: 0.25 µg/mL (≈ 0.588 µM) | MIC (Enterococcus faecium [3]): 16 µg/mL (≈ 37.6 µM) | MIC (Enterococcus faecium [4]): 16 µg/mL (≈ 37.6 µM) | ED50 [5]: 16.9 mg/kg | MIC (Staphylococcus aureus [6]): 16 µg/mL (≈ 37.6 µM) | MIC (Staphylococcus aureus [7]): 0.06 µg/mL (≈ 0.141 µM) | Ratio ED50 [8]: 1.4 | MIC (Escherichia coli [9]): 16 µg/mL (≈ 37.6 µM) | MIC (Escherichia coli [10]): 0.5 µg/mL (≈ 1.18 µM) | MIC [11]: 64 µg/mL (≈ 150 µM) | MIC (Enterococcus faecalis [12]): 4 µg/mL (≈ 9.4 µM) | MIC (Staphylococcus aureus [13]): 0.06 µg/mL (≈ 0.141 µM) | MIC (Pseudomonas aeruginosa [14]): 0.5 µg/mL (≈ 1.18 µM) | MIC (Klebsiella pneumoniae [15]): 0.5 µg/mL (≈ 1.18 µM) | MIC (Escherichia coli [16]): 32 µg/mL (≈ 75.2 µM) | MIC (Enterococcus faecalis [17]): 8 µg/mL (≈ 18.8 µM) | MIC (Pseudomonas aeruginosa [18]): 32 µg/mL (≈ 75.2 µM) | MIC (Escherichia coli [19]): 16 µg/mL (≈ 37.6 µM) | MIC (Staphylococcus aureus [20]): 4 µg/mL (≈ 9.4 µM) | MIC (Enterococcus faecium [21]): 0.125 µg/mL (≈ 0.294 µM) | MIC (Staphylococcus aureus [22]): 1 µg/mL (≈ 2.35 µM) | ED50 (Pseudomonas aeruginosa [23]): 21.3 mg/kg | MIC (Staphylococcus aureus [24]): 16 µg/mL (≈ 37.6 µM) | Ratio ED50 (Pseudomonas aeruginosa [25]): 5.2 | MIC (Pseudomonas aeruginosa [26]): 4 µg/mL (≈ 9.4 µM) | ED50 (Klebsiella pneumoniae [27]): 100 mg/kg | MIC [28]: 32 µg/mL (≈ 75.2 µM) | Ratio ED50 [29]: 1.4 | MIC [30]: 4 µg/mL (≈ 9.4 µM) | MIC (Enterococcus faecium [31]): 0.06 µg/mL (≈ 0.141 µM) | MIC (Klebsiella pneumoniae [32]): 0.015 µg/mL (≈ 0.0353 µM) | ED50 (Escherichia coli [33]): 5.83 mg/kg | MIC (Klebsiella pneumoniae [34]): 32 µg/mL (≈ 75.2 µM) | MIC (Staphylococcus aureus [35]): 0.015 µg/mL (≈ 0.0353 µM) | Ratio ED50 (Pseudomonas aeruginosa [36]): 6.1 | MIC (Staphylococcus aureus [37]): 0.008 µg/mL (≈ 0.0188 µM) | MIC (Staphylococcus aureus [38]): 0.015 µg/mL (≈ 0.0353 µM) | MIC (Staphylococcus aureus [39]): 0.5 µg/mL (≈ 1.18 µM) | MIC (Enterococcus faecium [40]): 32 µg/mL (≈ 75.2 µM) | MIC [41]: 2 µg/mL (≈ 4.7 µM) | MIC (Escherichia coli [42]): 8 µg/mL (≈ 18.8 µM) | MIC (Pseudomonas aeruginosa [43]): 0.5 µg/mL (≈ 1.18 µM) | MIC (Escherichia coli [44]): 0.008 µg/mL (≈ 0.0188 µM) | MIC (Staphylococcus aureus [45]): 32 µg/mL (≈ 75.2 µM) | MIC (Escherichia coli [46]): 16 µg/mL (≈ 37.6 µM) | MIC (Enterococcus faecium [47]): 32 µg/mL (≈ 75.2 µM) | MIC (Streptococcus pneumoniae): 0.03 µg/mL (≈ 0.0705 µM)
